Consider seven compounds from ChEMBL document CHEMBL1148217, “Potential antipsoriatic avarol derivatives as antioxidants and inhibitors of PGE(2) generation and proliferation in the HaCaT cell line” (J Nat Prod, 2004).

The test system of data set [1] is Neutrophil. The experiment in a line: Inhibition of TPA-induced ROS production in human neutrophils at 5 uM by chemiluminescence. Format: functional.
Data set [2] is described as follows: Antiproliferative activity against human HaCaT cells assessed as [3H]thymidine incorporation at 5 uM after 24 hrs. Type of data set: cell-based. (Dividing cells build labelled thymidine or BrdU into new DNA.)
Data set [3] relates to HaCaT. The experiment in a line: Inhibition of PGE2 production in human HaCaT cells at 5 uM after 24 hrs by RIA. Format: functional.
Data set [4] concerns HaCaT. Nature of the data set: Antiproliferative activity against human HaCaT cells assessed as [3H]thymidine incorporation after 24 hrs. Format: cell-based. In short, it runs like this: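 HaCaT keratinocytes were grown in DMEM with 10% FCS, penicillin and streptomycin at 37 °C and 5% CO₂. Cells were seeded at 4 × 10⁴/well for 24 h, then the medium was replaced and compounds or vehicle (1% EtOH) added for 24 h. Cells were pulsed 6 h with methyl-³H-thymidine (1 µCi/mL), and incorporation was counted by scintillation. %I at 5 µM; IC₅₀ from ≥4 concentrations (n = 6); mean ± SEM.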

The test system of data set [5] is HaCaT. The experiment in a line: Cytotoxicity against human HaCaT cells assessed as plasma membrane integrity damage at 5 uM. Type of data set: cell-based. In a few lines: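 Membrane damage in treated HaCaT keratinocytes was measured as LDH leakage into the culture medium, read as A550nm (mU), with compounds at 5 µM. Results are mean ± SEM; ANOVA followed by Dunnett's t-test.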

The test system of data set [6] is Neutrophil. The experiment in a line: Inhibition of TPA-induced ROS production in human neutrophils by chemiluminescence. Type of data set: functional, cell-based.
The test system of data set [7] is Radical scavenging activity. Nature of the data set: Antioxidant activity assessed as DPPH free radical scavenging activity after 30 mins by assay in solution. A general note: Loss of DPPH colour is used to gauge radical scavenging.
Data set [8] relates to HaCaT. Nature of the data set: Inhibition of PGE2 production in human HaCaT cells after 24 hrs by RIA. Type of data set: functional, cell-based.

For the compound `CC1=CCC[C@H]2[C@](C)(CC3=CC(=O)C=C(NCCc4c[nH]c5ccccc45)C3=O)[C@@H](C)CC[C@]12C`, the inhibition at 5 µM is 25.2% with Neutrophil [1] and 47.1% in the data set with HaCaT [3]. Also, in data set [2], the inhibition at 24 h, 5 µM is 33.3%.
In the same order, the values of `CC1=CCC[C@H]2[C@](C)(CC3=CC(=O)C(NCCc4c[nH]c5ccccc45)=CC3=O)[C@@H](C)CC[C@]12C` are 26.7%, 50.4% and 36.7%.
Taken in the same sequence, the figures for `CNC1=CC(=O)C(C[C@]2(C)[C@@H](C)CC[C@]3(C)C(C)=CCC[C@@H]23)=CC1=O` were 37.8%, 54.8% and 33.5%.
`O=C1c2c(O)cccc2Cc2cccc(O)c21` [ANTHRALIN] yielded an inhibition at 5 µM with Neutrophil [1] of 31.2%. In addition, the inhibition at 24 h, 5 µM in data set [2] stood at 73.8%. Also, the half-inhibitory concentration (IC50) in the data set with HaCaT [4] worked out at 2900 nM. Also, the Activity in the data set on HaCaT [5] is recorded as 59%.
Turning to `CC1=CCC[C@H]2[C@](C)(Cc3cc(O)ccc3O)[C@@H](C)CC[C@]12C` [AVAROL], the inhibition at 5 µM in the data set with Neutrophil [1] stood at 71.7%; with HaCaT [3] it was 4.9%. The concentration for half-maximal inhibition (IC50) worked out at 3600 nM in the data set with Neutrophil [6] and 18000 nM in data set [7]. For the same compound, the inhibition at 24 h, 5 µM in data set [2] came to 18.9%.
As for `COc1cc2ccc(=O)oc2c(O)c1O` [FRAXETIN], the inhibition at 5 µM in the data set with Neutrophil [1] amounted to 76.4%. Also, inhibition in the data set with Neutrophil [6] was half-maximal at 1000 nM (IC50).
`CS(=O)(=O)Nc1ccc([N+](=O)[O-])cc1OC1CCCCC1` [NS-398] showed an inhibition at 5 µM with HaCaT [3] of 93.8%. Also, the IC50 in the data set on HaCaT [8] is 10 nM.

By inhibition is commonly meant the change of the read-out against control, counted positive when it falls. In general, IC50 refers to the concentration needed to halve the response being measured.
